ChEMBL document CHEMBL1123346, “Pyrimidinones. 3. N-substituted 6-phenylpyrimidinones and pyrimidinediones with diuretic/hypotensive and antiinflammatory activity” (J Med Chem, 1986)
Calls of active or inactive are those of the source.

How the values were obtained:
Rattus norvegicus [1] = experiment: Blood pressure change in rats after oral administration of 50 mg/kg dose after 4 hours; format: functional
Method in brief: (§1)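 Restrained female Sprague–Dawley rats with indwelling aortic cannulas exteriorized at the nape; direct arterial pressure via transducer, mean pressure by electrical integration of phasic pressure. Readings before and 4 and 24 h after oral dosing (carboxymethylcellulose suspension, 10 mL/kg). Value is change in mean arterial pressure, averaged over two animals.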

Rattus norvegicus [2] = experiment: Inhibition of RPAR administered perorally at 100 mg/kg dose; format: functional; conditions: route oral
Method in brief: (§2)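 Male Wistar rats (180-200 g), 5-10/group, dosed orally (water with Tween-80 suspension) 1 h before iv sensitization with 1 mg bovine serum albumin; 24-h fasted. 60 min later subplantar challenge with 200 µg anti-BSA in left hindpaw. Paw swelling by mercury displacement plethysmography at 2 h post-challenge.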

Rattus norvegicus [3] = experiment: Blood pressure change in rats after oral administration of 50 mg/kg dose after 24 hours; format: functional; method in brief: as §1
Rattus norvegicus [4] = experiment: Inhibition of RPAR administered perorally at 50 mg/kg dose; format: functional; conditions: route oral; method in brief: as §2
Rattus norvegicus [5] = experiment: Inhibition of RPAR administered perorally at 25 mg/kg dose; format: functional; conditions: route oral; method in brief: as §2
[6] = Sodium salt excretion in conscious rat at the dose of 10 mg/kg expressed as urinary excretion in treated rats/urinary excretion in control rats; format: ADME, organism-based, Urine; design: dose 10 mg/kg; conditions: in vivo
Method in brief: (§3)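 Male rats (~160 g) fasted 24 h, water withheld 1.5 h; oral gavage of compound (0.3-100 mg/kg) in 25 mL/kg saline with 0.5% carboxymethylcellulose; 5 h urine collection in metabolism cages. Urine volume, Na+ and K+ (flame photometry) expressed as treated/control excretion ratio.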

[7] = Potassium salt excretion in conscious rat at the dose of 1.0 mg/kg expressed as urinary excretion in treated rats/urinary excretion in control rats; format: ADME, organism-based, Urine; design: dose 1 mg/kg; conditions: in vivo; method in brief: as §3
[8] = Sodium salt excretion in conscious rat at the dose of 1.0 mg/kg expressed as urinary excretion in treated rats/urinary excretion in control rats; format: ADME, organism-based, Urine; design: dose 1 mg/kg; conditions: in vivo; method in brief: as §3
[9] = Sodium salt excretion in conscious rat at the dose of 0.3 mg/kg expressed as urinary excretion in treated rats/urinary excretion in control rats; format: ADME, organism-based, Urine; design: dose 0.3 mg/kg; conditions: in vivo; method in brief: as §3
Rattus norvegicus [10] = experiment: Compound was tested for urinary volume excretion in conscious rat at the dose of 10 mg/kg expressed as urinary excretion in treated rats/urinary excretion in control rats; format: ADME, organism-based, Urine; design: dose 10 mg/kg; conditions: in vivo; method in brief: as §3
Rattus norvegicus [11] = experiment: Compound was tested for urinary volume excretion in conscious rat at the dose of 3.0 mg/kg expressed as urinary excretion in treated rats/urinary excretion in control rats; format: ADME, organism-based, Urine; design: dose 3 mg/kg; conditions: in vivo; method in brief: as §3
[12] = Potassium salt excretion in conscious rat at the dose of 3.0 mg/kg expressed as urinary excretion in treated rats/urinary excretion in control rats; format: ADME, organism-based, Urine; design: dose 3 mg/kg; conditions: in vivo; method in brief: as §3
[13] = Potassium salt excretion in conscious rat at the dose of 0.3 mg/kg expressed as urinary excretion in treated rats/urinary excretion in control rats; format: ADME, organism-based, Urine; design: dose 0.3 mg/kg; conditions: in vivo; method in brief: as §3
[14] = Sodium salt excretion in conscious rat at the dose of 30 mg/kg expressed as urinary excretion in treated rats/urinary excretion in control rats; format: ADME, organism-based, Urine; design: dose 30 mg/kg; conditions: in vivo; method in brief: as §3
Rattus norvegicus [15] = experiment: Compound was tested for urinary volume excretion in conscious rat at the dose of 1.0 mg/kg expressed as urinary excretion in treated rats/urinary excretion in control rats; format: ADME, organism-based, Urine; design: dose 1 mg/kg; conditions: in vivo; method in brief: as §3
[16] = Potassium salt excretion in conscious rat at the dose of 10 mg/kg expressed as urinary excretion in treated rats/urinary excretion in control rats; format: ADME, organism-based, Urine; design: dose 10 mg/kg; conditions: in vivo; method in brief: as §3
[17] = Potassium salt excretion in conscious rat at the dose of 100 mg/kg expressed as urinary excretion in treated rats/urinary excretion in control rats; format: ADME, organism-based, Urine; design: dose 100 mg/kg; conditions: in vivo; method in brief: as §3
Rattus norvegicus [18] = species: Rattus norvegicus; experiment: Diuretic activity in rats; format: functional, Urine
Method in brief: (§4)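 Male rats (~160 g) fasted 24 h, water withheld 1.5 h, both withheld during test. Gavage 25 mL/kg 0.9% saline with 0.5% carboxymethylcellulose containing compound at 40 mg/kg; urine collected 5 h in metabolism cages. Two-stage test, T/C urine volume per stage; active if product of stage T/Cs ≥3.34.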

[19] = Sodium salt excretion in conscious rat at the dose of 100 mg/kg expressed as urinary excretion in treated rats/urinary excretion in control rats; format: ADME, organism-based, Urine; design: dose 100 mg/kg; conditions: in vivo; method in brief: as §3
[20] = Potassium salt excretion in conscious rat at the dose of 30 mg/kg expressed as urinary excretion in treated rats/urinary excretion in control rats; format: ADME, organism-based, Urine; design: dose 30 mg/kg; conditions: in vivo; method in brief: as §3
[21] = Sodium salt excretion in conscious rat at the dose of 3.0 mg/kg expressed as urinary excretion in treated rats/urinary excretion in control rats; format: ADME, organism-based, Urine; design: dose 3 mg/kg; conditions: in vivo; method in brief: as §3
Rattus norvegicus [22] = experiment: Compound was tested for urinary volume excretion in conscious rat at the dose of 30 mg/kg expressed as urinary excretion in treated rats/urinary excretion in control rats; format: ADME, organism-based, Urine; design: dose 30 mg/kg; conditions: in vivo; method in brief: as §3
Rattus norvegicus [23] = experiment: Compound was tested for urinary volume excretion in conscious rat at the dose of 100 mg/kg expressed as urinary excretion in treated rats/urinary excretion in control rats; format: ADME, organism-based, Urine; design: dose 100 mg/kg; conditions: in vivo; method in brief: as §3
Rattus norvegicus [24] = experiment: Compound was tested for urinary volume excretion in conscious rat at the dose of 0.3 mg/kg expressed as urinary excretion in treated rats/urinary excretion in control rats; format: ADME, organism-based, Urine; design: dose 0.3 mg/kg; conditions: in vivo; method in brief: as §3
Rattus norvegicus [25] = experiment: Compound was tested for inhibition of RPAR administered perorally at 25 mg/kg dose; I=Inactive; format: functional, organism-based; design: dose 25 mg/kg; method in brief: as §2
Rattus norvegicus [26] = species: Rattus norvegicus; experiment: Compound was tested for diuretic activity in rats; I=Inactive; format: functional, organism-based; conditions: Urine; method in brief: as §4

In the case of `Cn1c(-c2ccccc2)c(Br)c(=O)[nH]c1=O`, the MABP change (Rattus norvegicus [1]) is reported as 1 mmHg, the inhibition in vivo at 100 mg/kg (Rattus norvegicus [2]) is reported as 57% and the MABP change (Rattus norvegicus [3]) is reported as 1 mmHg. For the same compound, the inhibition in vivo at 50 mg/kg (Rattus norvegicus [4]) was 43% and the inhibition in vivo at 25 mg/kg (Rattus norvegicus [5]) was 22%.
In the case of `N=C(N)Nc1nc(O)c(I)c(-c2ccccc2)n1`, the MABP change (Rattus norvegicus [1]) is reported as -2 mmHg and the MABP change (Rattus norvegicus [3]) is reported as 3 mmHg.
`Cn1c(=O)cc(-c2ccccc2)[nH]c1=O` gave an MABP change (Rattus norvegicus [1]) of 0 mmHg and an MABP change (Rattus norvegicus [3]) of 6 mmHg.
In the case of `Cn1c(N)nc(-c2ccccc2)c(I)c1=O`, the “Na+ excretion” value [6] is reported as 1.9, the “K+ excretion” value [7] is reported as 1.1 and the “Na+ excretion” value [8] is reported as 1.2. The “Na+ excretion” value [9] was 1.1, the Urinary volume (Rattus norvegicus [10]) was 2.2 and the MABP change (Rattus norvegicus [1]) was -6 mmHg. The Urinary volume (Rattus norvegicus [11]) was 1.6, the “K+ excretion” value [12] was 1.2 and the “K+ excretion” value [13] was 1.1. The “Na+ excretion” value [14] was 2.4, the Urinary volume (Rattus norvegicus [15]) was 1.4 and the “K+ excretion” value [16] was 1.4. For the same compound, the inhibition in vivo at 100 mg/kg (Rattus norvegicus [2]) was 79%, the “K+ excretion” value [17] was 1.6 and the Diuretic activity (Rattus norvegicus [18]) was 4.46. For the same compound, the “Na+ excretion” value [19] was 2.7, the “K+ excretion” value [20] was 2.1 and the “Na+ excretion” value [21] was 1.6. For the same compound, the Urinary volume (Rattus norvegicus [22]) was 2.7, the Urinary volume (Rattus norvegicus [23]) was 2 and the Urinary volume (Rattus norvegicus [24]) was 1.3. For the same compound, the MABP change (Rattus norvegicus [3]) was -13 mmHg, the inhibition in vivo at 50 mg/kg (Rattus norvegicus [4]) was 30% and the inhibition in vivo at 25 mg/kg (Rattus norvegicus [5]) was 18%.
`N=C(N)Nc1nc(O)c(Br)c(-c2ccccc2)n1` showed an MABP change (Rattus norvegicus [1]) of -2 mmHg and an MABP change (Rattus norvegicus [3]) of -1 mmHg.
For `Cn1c(-c2ccccc2)cc(=O)[nH]c1=O`, the MABP change (Rattus norvegicus [1]) was 4 mmHg, the inhibition in vivo at 100 mg/kg (Rattus norvegicus [2]) was 79% and the MABP change (Rattus norvegicus [3]) was 6 mmHg. The inhibition in vivo at 50 mg/kg (Rattus norvegicus [4]) was 47% and the inhibition in vivo at 25 mg/kg (Rattus norvegicus [5]) was 27%.
For `CN(C)c1nc(O)c(Br)c(-c2ccccc2)n1`, the MABP change (Rattus norvegicus [1]) was 1 mmHg and the MABP change (Rattus norvegicus [3]) was 2 mmHg.
In the case of `Cn1c(=O)[nH]c(-c2ccccc2)c(I)c1=O`, the MABP change (Rattus norvegicus [1]) is reported as 1 mmHg and the MABP change (Rattus norvegicus [3]) is reported as 4 mmHg.
In the case of `Nc1nc(O)cc(-c2ccccc2)n1`, the inhibition (Rattus norvegicus [25]) is reported as “inactive” and the Diuretic activity (Rattus norvegicus [26]) is reported as “inactive”.
`Cn1c(-c2ccccc2)c(I)c(=O)[nH]c1=O` gave an MABP change (Rattus norvegicus [1]) of 15 mmHg, an inhibition in vivo at 100 mg/kg (Rattus norvegicus [2]) of 73% and an MABP change (Rattus norvegicus [3]) of -1 mmHg. For the same compound, the inhibition in vivo at 50 mg/kg (Rattus norvegicus [4]) was 44% and the inhibition in vivo at 25 mg/kg (Rattus norvegicus [5]) was 33%.
In the case of `Nc1nc(=O)c(Br)c(-c2ccccc2)[nH]1` [BROPIRIMINE], the “Na+ excretion” value [6] is reported as 2.3, the “K+ excretion” value [7] is reported as 1 and the “Na+ excretion” value [8] is reported as 1.3. The “Na+ excretion” value [9] was 1.1, the Urinary volume (Rattus norvegicus [10]) was 2.5 and the MABP change (Rattus norvegicus [1]) was 0 mmHg. For the same compound, the Urinary volume (Rattus norvegicus [11]) was 1.3, the “K+ excretion” value [12] was 1.1 and the “K+ excretion” value [13] was 1.1. The “Na+ excretion” value [14] was 2.9, the Urinary volume (Rattus norvegicus [15]) was 1.2 and the “K+ excretion” value [16] was 1.3. For the same compound, the inhibition in vivo at 100 mg/kg (Rattus norvegicus [2]) was 44%, the “K+ excretion” value [17] was 1.3 and the Diuretic activity (Rattus norvegicus [18]) was 7.41. For the same compound, the “Na+ excretion” value [19] was 2.8, the “K+ excretion” value [20] was 1.5 and the “Na+ excretion” value [21] was 1.5. The Urinary volume (Rattus norvegicus [22]) was 2.6, the Urinary volume (Rattus norvegicus [23]) was 2.7 and the Urinary volume (Rattus norvegicus [24]) was 1.1. For the same compound, the MABP change (Rattus norvegicus [3]) was -22 mmHg, the inhibition in vivo at 50 mg/kg (Rattus norvegicus [4]) was 31% and the inhibition in vivo at 25 mg/kg (Rattus norvegicus [5]) was 13%.
With `NS(=O)(=O)c1cc(C(=O)O)c(NCc2ccco2)cc1Cl` [FUROSEMIDE] the “Na+ excretion” value [6] was 1.5, the “K+ excretion” value [7] was 1 and the “Na+ excretion” value [8] was 1.1. The “Na+ excretion” value [9] was 1.1, the Urinary volume (Rattus norvegicus [10]) was 2.2 and the MABP change (Rattus norvegicus [1]) was 1 mmHg. The Urinary volume (Rattus norvegicus [11]) was 1.3, the “K+ excretion” value [12] was 1.3 and the “K+ excretion” value [13] was 1. The “Na+ excretion” value [14] was 3.1, the Urinary volume (Rattus norvegicus [15]) was 1.2 and the “K+ excretion” value [16] was 1.6. The “K+ excretion” value [17] was 3.2, the Diuretic activity (Rattus norvegicus [18]) was 31.25 and the “Na+ excretion” value [19] was 4.5. For the same compound, the “K+ excretion” value [20] was 2.2, the “Na+ excretion” value [21] was 1.1 and the Urinary volume (Rattus norvegicus [22]) was 4.7. The Urinary volume (Rattus norvegicus [23]) was 7.2, the Urinary volume (Rattus norvegicus [24]) was 1.1 and the MABP change (Rattus norvegicus [3]) was -3 mmHg.
